# Measured values published in ChEMBL document CHEMBL1123247, “Nucleoside conjugates. 7. Synthesis and antitumor activity of 1-beta-D-arabinofuranosylcytosine conjugates of ether lipids” (J Med Chem, 1986).
# Tests used:
# L1210 [1] = experiment: Antitumor activity was determined against the ip implanted L1210 leukemia in mice by 45-day survivors in mice at 100 mg/kg (treatment of 1-5qd schedule) dosage; format: functional, Mus musculus; conditions: route intraperitoneal
# How it was run: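 DBA/2J mice in groups of 6 (wt 23-28 g) were inoculated ip with 1×10^6 L1210 cells on day 0. Dosing was ip from 24 h, in 0.9% NaCl with 0.5% Tween-80 (conjugates sonicated), across a range of doses. Mice were observed daily until death or 45 days. Median T/C was computed from survivors per NCI protocols, and ILS = (T/C − 1)×100.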
# P388 [2] = experiment: Antitumor activity was determined against the ip implanted P388 leukemia in mice by 45-day survivors in mice at 67 mg/kg (treatment of 1,5,9qd schedule) dosage; format: functional, Mus musculus; conditions: route intraperitoneal
# How it was run: (§1)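 DBA/2J mice, 23-33 g, in groups of 6, were inoculated ip with 1×10^6 P388 cells on day 0. Dosing was ip from 24 h on the stated schedules, in 0.9% NaCl with 0.5% Tween-80 (sonicated solution or suspension). Survival was followed daily until death or 45 days. Median T/C was calculated from survivors per NCI protocols, with ILS = (T/C − 1) × 100.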
# P388 [3] = experiment: Antitumor activity was determined against the ip implanted P388 leukemia in mice by change in […] at 67 mg/kg (treatment of 1,5,9qd schedule) dosage; format: functional, Mus musculus; conditions: route intraperitoneal
# How it was run: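 P388 leukemia, 1×10^6 cells implanted ip on day 0 into DBA/2J mice, groups of 6 (wt 23-33 g). Dosing ip started 24 h post-inoculation, vehicle 0.9% NaCl containing 0.5% Tween-80. Animals were observed daily until death or 45 days. Outputs were weight change, median survival T/C from survivors per NCI protocols, and %ILS = (T/C − 1) × 100.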
# L1210 [4] = experiment: Antitumor activity was determined against the ic implanted L1210 lymphoid leukemia in mice by percent increase in life span at 80 mg/kg (1-5qd treatment schedule) dosage; format: functional, Mus musculus
# How it was run: (§2)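 DBA/2J mice, groups of 6 (26-32 g), got 1 × 10^5 L1210 cells ic on day 0. Dosing was ip starting 24 h later, as a sonicated solution or suspension in 0.9% NaCl with 0.5% Tween-80, over a wide dose range. Mice were followed daily until death. Median survival T/C was taken from survivors per NCI protocols, and ILS = (T/C − 1) × 100. Active range means doses giving ILS ≥25%; optimal dose means greatest ILS.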
# L1210 [5] = experiment: Antitumor activity was determined against the ip implanted L1210 leukemia in mice by change in […] at 300 mg/kg (treatment of 1qd schedule) dosage; format: functional, Mus musculus; conditions: route intraperitoneal
# How it was run: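 DBA/2J mice, 6 per group (wt 23-28 g), inoculated ip with 1×10^6 L1210 cells on day 0. Treatment was given ip in 0.9% NaCl with 0.5% Tween-80, starting 24 h later. Weight change was taken on day 8. Mice were observed daily until death or 45 days. Median survival T/C and %ILS = (T/C − 1) × 100 came from survivors per NCI protocols, and 45-day survivors were counted.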
# L1210 [6] = experiment: Antitumor activity against ip implanted L1210 leukemia in mice expressed as active dose range (1-5qd treatment schedule) required to produce increase in life span by >25% was determined; Range is 10-80; format: functional, Mus musculus
# How it was run: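 DBA/2J mice, groups of 6 (23-28 g), were inoculated ip with 1 × 10^6 L1210 cells on day 0. Dosing was ip from 24 h, in 0.9% NaCl with 0.5% Tween-80 (sonicated solution or suspension). Mice were observed daily until death or day 45. Median survival T/C followed NCI protocols, and ILS = (T/C − 1) × 100. Active range means doses giving ILS ≥25%; optimal dose means greatest ILS.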
# P388 [7] = experiment: Antitumor activity was determined against the ip implanted P388 leukemia in mice by range in survival days at 500 mg/kg (1 qd treatment schedule) dosage; Range is 35->45; conditions: route intraperitoneal
# L1210 [8] = experiment: Antitumor activity was determined against the ic implanted L1210 lymphoid leukemia in mice by range in survival days at 133 mg/kg (1,5,9qd treatment schedule) dosage; Range is 15-22; format: functional, Mus musculus
# L1210 [9] = experiment: Antitumor activity against the ic implanted L1210 lymphoid leukemia in mice expressed as optimal dose (1 qd treatment schedule) required to produce greatest increase in life span was determined
# L1210 [10] = experiment: Antitumor activity was determined against the ic implanted L1210 lymphoid leukemia in mice by range in survival days at 500 mg/kg (treatment of 1qd schedule) dosage; Range is 18-23
# L1210 [11] = experiment: Antitumor activity against ic implanted L1210 lymphoid leukemia in mice expressed as active dose range (1, 5, 9qd treatment schedule) required to produce increase in life span by >25% was determined; Range is 100-167; format: functional, Mus musculus; how it was run: as §2
# P388 [12] = experiment: Antitumor activity was determined against the ip implanted P388 leukemia in mice by percent median survival rate (treated/control) at 133 mg/kg (treatment of 1,5,9qd schedule) dosage; Range is >45.0/11.0; conditions: route intraperitoneal
# L1210 [13] = experiment: Antitumor activity against ic implanted L1210 lymphoid leukemia in mice expressed as active dose range (1 qd treatment schedule) required to produce increase in life span by >25% was determined; Range is 200-500
# L1210 [14] = experiment: Antitumor activity was determined against the ic implanted L1210 lymphoid leukemia in mice by percent increase in life span at 167 mg/kg (treatment of 1, 5, 9qd schedule) dosage; format: functional, Mus musculus; how it was run: as §2
# L1210 [15] = experiment: Antitumor activity was determined against the ic implanted L1210 lymphoid leukemia in mice by change in […] at 100 mg/kg (treatment of 1-9qd schedule) dosage; format: functional, Mus musculus
# How it was run: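 DBA/2J mice, 6 per group (wt 26-32 g), inoculated ic with 1×10^5 L1210 cells on day 0. Dosing ip began 24 h after inoculation, with a sonicated solution or suspension in 0.9% NaCl containing 0.5% Tween-80, given over a range of doses. Animals were followed daily until death. Body weight change, median survival T/C, and %ILS = (T/C − 1) × 100 were computed from survivors per NCI protocols.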
# P388 [16] = experiment: Antitumor activity was determined against the ip implanted P388 leukemia in mice by percent increase in life span at 200 mg/kg (treatment of 1-5qd schedule) dosage; format: functional, Mus musculus; conditions: route intraperitoneal; how it was run: as §1
# L1210 [17] = experiment: Antitumor activity was determined against the ic implanted L1210 lymphoid leukemia in mice by range in survival days at 300 mg/kg (treatment of 1-5qd schedule) dosage; Range is 15-18; format: functional, Mus musculus
smiles,measurement,setting,value
CCCCCCCCCCCCCCCCCCOCC(COP(=O)(O)OP(=O)(O)OC[C@H]1O[C@@H](n2ccc(N)nc2=O)[C@@H](O)[C@@H]1O)OC(=O)CCCCCCCCCCCCCCC (mixture of isomers),Survivors,L1210 [1],0
same,Survivors,P388 [2],0
same,Weight change,P388 [3],0.63 g mouse-1
CCCCCCCCCCCCCCCC(=O)OC[C@H](COP(=O)(O)OP(=O)(O)OC[C@H]1O[C@@H](n2ccc(N)nc2=O)[C@@H](O)[C@@H]1O)OC(=O)CCCCCCCCCCCCCCC,ILS,L1210 [4],175
same,Weight change,L1210 [5],-0.62 g mouse-1
same,Active dose range,L1210 [6],10 mg/kg/day
same,Range,P388 [7],35
same,Range,L1210 [8],15
CCCCCCCCCCCCCCCCOCC(COP(=O)(O)OP(=O)(O)OC[C@H]1O[C@@H](n2ccc(N)nc2=O)[C@@H](O)[C@@H]1O)OC(=O)CCCCCCCCCCCCCCC (mixture of isomers),Optimal dose,L1210 [9],500 mg
same,Range,L1210 [10],18
same,Active dose range,L1210 [11],100 mg/kg/day
same,T/C,P388 [12],>45%
same,Active dose range,L1210 [13],200 mg/kg/day
same,ILS,L1210 [14],200
Nc1ccn([C@@H]2O[C@H](CO)[C@@H](O)[C@@H]2O)c(=O)n1 [CYTARABINE],Weight change,L1210 [15],-5.8
same,ILS,P388 [16],109
same,Range,L1210 [17],15
